Among the data in ChEMBL document CHEMBL1125235, “Doxorubicin analogues incorporating chemically reactive substituents” (J Med Chem, 1991) are IC50 values, retold here.

In one test the test system is P388. The test is described as follows: Ability to inhibit growth of P388 leukemic cell line was determined in an in vitro MTT assay. The class given is functional, cell-based. To be noted: Mus musculus. Put shortly: (§1)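 Murine leukemia cells in RPMI 1640 with 10% heat-inactivated FCS, 2-mercaptoethanol; exponentially growing at 10^6 cells/mL, exposed to varying drug concentrations (DMSO stock, final 0.5% DMSO; controls same) for 1 h at 37 °C, washed twice with ice-cold PBS, resuspended at 2 × 10^5/mL in drug-free medium, cultured 72 h. IC50 = concentration giving 50% growth inhibition versus untreated controls.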

Test [1] deals with MES-SA. The test is described as follows: Ability to inhibit growth of doxorubicin-resistant (MES-SA/DOX) uterine sarcoma cell line was determined in an in vitro MTT assay. As to conditions: Homo sapiens. The class given is functional, cell-based. Put shortly: (§2)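 Uterine sarcoma cells in Waymouth's/McCoy's 5A with 15% FCS and insulin. MES-SA seeded at 4 × 10^3, MES-SA/DOX at 6 × 10^3 per well, attached 16–24 h, then given drug-containing medium (final DMSO 0.5%) for 72 h. MTT added for 3 h at 37 °C, formazan dissolved in DMSO, OD read at 570 nm. IC50 versus untreated controls.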

In another test the test system is L1210. The test is described as follows: Ability to inhibit growth of L1210 leukemic cell lines was determined in an in vitro MTT assay. The class given is functional, cell-based. As to conditions: Mus musculus. The essentials:
as §1

In test [2] the test system is MES-SA. The test is described as follows: Ability to inhibit growth of doxorubicin-sensitive (MES-SA) uterine sarcoma cell line was determined in an in vitro MTT assay. The class given is functional, cell-based. To be noted: Homo sapiens. The essentials:
as §2
Background: Formazan colour is commonly taken as a measure of viable cells.

A further test relates to KBM-3/DOX cell line. The test is described as follows: Ability to inhibit growth of human myelogenous leukemic cell line KBM-3 variant namely KBM-3/DOX, was determined in an in vitro clonogenic assay.
The next test concerns KBM-3 cell line. The test is described as follows: Ability to inhibit growth of human myelogenous leukemic cell line KBM-3 was determined in an in vitro clonogenic assay.

With `COc1cccc2c1C(=O)c1c(O)c3c(c(O)c1C2=O)C[C@](O)(C(=O)CO)C[C@@H]3OC1CC(NC(=O)CCl)C(O)C(C)O1` (stereo partly specified), the IC50 with P388 came out at 2900 nM; in the test with MES-SA [1], 2700 nM; in the test on L1210, 2100 nM; in the test on MES-SA [2], 400 nM.
Take `COc1cccc2c1C(=O)c1c(O)c3c(c(O)c1C2=O)C[C@](O)(C(=O)CO)C[C@@H]3OC1CC(NC(=O)N(CCCl)N=O)C(O)C(C)O1` (stereo partly specified): the concentration for half-maximal inhibition (IC50) was 250 nM with KBM-3/DOX cell line; 2900 nM in the test with P388; 7700 nM with MES-SA [1]; 210 nM in the test on KBM-3 cell line; 2900 nM with L1210; 800 nM in the test on MES-SA [2].
As to `COc1cccc2c1C(=O)c1c(O)c3c(c(O)c1C2=O)C[C@](O)(C(=O)CO)C[C@@H]3OC1CC(NC(=O)c2ccc(S(=O)(=O)F)cc2)C(O)C(C)O1` (stereo partly specified), the IC50 in the test with P388 worked out at 7700 nM; in the test with MES-SA [1], 6900 nM; with L1210, 6900 nM; with MES-SA [2], 3800 nM.
On to `COc1cccc2c1C(=O)c1c(O)c3c(c(O)c1C2=O)C[C@](O)(C(=O)CO)C[C@@H]3OC1CC(NC(=O)CBr)C(O)C(C)O1` (stereo partly specified), for which the IC50 with KBM-3/DOX cell line was 160 nM; in the test with P388 it was 1500 nM; with MES-SA [1] it was 800 nM; in the test on KBM-3 cell line it was 140 nM; with L1210 it was 2100 nM; in the test on MES-SA [2], 200 nM.
In the case of `COc1cccc2c1C(=O)c1c(O)c3c(c(O)c1C2=O)C[C@@](O)(C(=O)CO)C[C@@H]3O[C@H]1C[C@H](N)[C@H](O)[C@H](C)O1` [DOXORUBICIN], the IC50 in the test on KBM-3/DOX cell line stood at 490 nM; with P388, 1220 nM; in the test with MES-SA [1], 4200 nM; in the test on KBM-3 cell line, 26 nM; in the test with L1210, 200 nM; in the test on MES-SA [2] it was 40 nM.

The term IC50 denotes the concentration at which inhibition is half-maximal. A higher IC50 goes with weaker potency in that assay.
